Experimental findings from ChEMBL document CHEMBL1128310, “Antitumor imidazotetrazines. 32. Synthesis of novel imidazotetrazinones and related bicyclic heterocycles to probe the mode of action of the antitumor drug temozolomide” (J Med Chem, 1995) are described below.

Where only a bound is given, the exact number is not on record here.

One data set has as its system TLX-5. Kind of data set: In vitro cytotoxicity against mouse TLX5 lymphoma cells. In kind it is functional, cell-based. In short, it runs like this:
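Mouse TLX5 lymphoma cells in exponential growth at 2×10^4 cells/mL in RPMI 1640 with 15% FCS, given drug in DMSO, triplicate wells per concentration, 72 h at 37 °C under 5% CO2. Electronic cell counting; percent of DMSO-control growth plotted and IC50 (μM) calculated.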

For another data set, the system named is Raji. Put plainly: In vitro cytotoxicity against Raji cell line. The class given is functional, cell-based. Conditions: Homo sapiens.
The subject of data set [1] is GM892A cell line. Put plainly: (§1) In vitro cytotoxicity against human lymphoblastoid cell (GM892 A). The class given is functional, cell-based.
A short description of data set [2]: Ratio of cytotoxicity against Raji cells to that of GM892 A cells. In kind it is functional.
For data set [3], the system named is GM892A cell line. The description is as §1. The class given is functional, cell-based. In short, it runs like this: (§2)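 Mer⁻ GM892A cells in RPMI 1640 with 10% FCS and 1% L-glutamine, seeded at 0.8×10^5 cells/mL and exposed to a range of concentrations in DMSO (≤0.5%) for 72 h. At least three populations per concentration; duplicate cell counts after subtracting the seed number. Growth compared with solvent controls and IC50 (μM) derived.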
This is another data set of the same source.

Data set [4] is described as follows: Half life for the hydrolysis of compound in buffers at pH 7.4, at 37 degrees Celsius in incubation mixture - d(A)-d(T) (10:1). Conditions: buffer with d(A)-d(T) (10:1).
A short description of data set [5]: Half life for the hydrolysis of compound in buffers at pH 7.4 at 37 degrees Celsius in incubation mixture - d(A)-d(T) (10:!). The class given is ADME. Conditions: buffer with d(A)-d(T) (10:1). In short, it runs like this: (§3)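 Compound incubated at 37 °C in 0.1 M phosphate or 0.1 M sodium cacodylate buffer (pH 7.4 or 6.5) with homopolymer oligonucleotide or GMP/CMP, as equimolar nucleotide bases or 10-fold molar excess of bases. Loss of parent was followed by HPLC (0.5% acetic acid in water/methanol 70:30) over about three half-lives. Pseudo-first-order k from log peak area versus time; t1/2 = 0.693/mean k.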

A short description of data set [6]: Mean rate constant for the hydrolysis of compound in buffers at pH 7.4, at 37 degrees Celsius in incubation mixture - d(A)-d(T) (10:1). The settings on record: buffer.
Data set [7] is described as follows: Mean rate constant for the hydrolysis of compound in buffers at pH 7.4, at 37 degrees Celsius in incubation mixture - 5'-GMP/5'-CMP (1:1). In kind it is ADME. The settings on record: buffer. In short, it runs like this:
(§4)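 Compound incubated at 37 °C in 0.1 M phosphate or 0.1 M sodium cacodylate buffer (pH 7.4 or 6.5) with homopolymer oligonucleotide or GMP/CMP, as equimolar nucleotide bases or 10-fold molar excess of bases. Parent peak followed by HPLC for about three half-lives. Pseudo-first-order k from log(peak area) versus time, at least 10 points per run, averaged over replicate runs.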

Data set [8] is described as follows: Half life for the hydrolysis of compound in buffers at pH 6.5, at 37 degrees Celsius in incubation mixture - d(A)-d(T) (10:1). The class given is ADME. In short, it runs like this: as §3
Data set [9] in a line: Half life for the hydrolysis of compound in buffers at pH 6.5, at 37 degrees Celsius in incubation mixture - d(G)-d(C) (10:1). In kind it is ADME. In short, it runs like this:
as §3

Data set [10] in a line: Mean rate constant for the hydrolysis of compound in buffers at pH 7.4, at 37 degrees Celsius in incubation mixture - d(G)-d(C) (1:1). The class given is ADME. The settings on record: buffer. In short, it runs like this:
as §4

Data set [11] in a line: Half life for the hydrolysis of compound in buffers at pH 7.4, at 37 degrees Celsius in incubation mixture - d(A)-d(T) (1:1). The class given is ADME. The settings on record: buffer with d(A)-d(T) (1:1). In short, it runs like this:
as §3

Data set [12] relates to GM892A cell line. Put plainly: In vitro cytotoxicity against human lymphoblastoid cell line (GM892 A). The class given is functional, cell-based. In short, it runs like this:
as §2

Data set [13] is described as follows: Half life for the hydrolysis of compound in buffers at pH 7.4, at 37 degrees Centigrade in incubation mixture - d(G)-d(C) (10:1). In kind it is ADME. In short, it runs like this: as §3
Data set [14] is described as follows: Half life for the hydrolysis of compound in buffers at pH 7.4, at 37 degrees Centigrade in incubation mixture - 5'-GMP/5'-CMP (1:1). In kind it is ADME. The settings on record: buffer with 5'-GMP/5'-CMP (1:1). In short, it runs like this: as §3
The nature of data set [15]: Mean rate constant for the hydrolysis of compound in buffers at pH 7.4 at 37 degrees Centigrade in incubation mixture - d(A)-d(T) (10:!). In kind it is ADME. Conditions: buffer. In short, it runs like this:
as §4

The nature of data set [16]: Half life for the hydrolysis of compound in buffers at pH 7.4, at 37 degrees Celsius in incubation mixture - d(G)-d(C) (1:1). The class given is ADME. The settings on record: buffer with d(G)-d(C) (1:1). In short, it runs like this:
as §3

The nature of data set [17]: Mean rate constant for the hydrolysis of compound in buffers at pH 7.4, at 37 degrees Celsius in incubation mixture - d(A)-d(T) (1:1). In kind it is ADME. Conditions: buffer. In short, it runs like this:
as §4

Data set [18] has as its system GM892A cell line. Put plainly: In vitro cytotoxicity against human lymphoblast cell line (GM892 A). In kind it is functional, cell-based. In short, it runs like this: as §2

The molecule `NC(=O)c1cccc2c(O)nnnc12` registered a 50% inhibitory concentration (IC50) in the data set on TLX-5 of 400 µM.

In the case of `Cn1nnc2c(C(=O)NCCCN(CCCN)CCCCN)ncn2c1=O`, the IC50 with Raji and with GM892A cell line [1] was more than 500 µM each time.

With `CN(C)/N=N/c1[nH]cnc1C(N)=O` [DACARBAZINE], in data set [2], the Ratio amounted to 9. Also, the IC50 amounted to 14 µM in the data set on GM892A cell line [3] and 128 µM in the data set on Raji.

As to `O=C(O)c1ncn2c(=O)n(CCCl)nnc12`, in the data set with TLX-5, the IC50 was 15.8 µM.

Consider `O=C(Nc1ccccc1)c1ncn2c(=O)n(CCCl)nnc12`, for which the IC50 in the data set with TLX-5 is 1.25 µM.

As for `CCn1nnc2cc(C(N)=O)ccc2c1=O`, in the data set on TLX-5, the IC50 came to 108 µM.

`NC(=O)c1ccc2c(=O)n(-c3ccccc3)nnc2c1` had an IC50 in the data set on TLX-5 of 140 µM.

In the data set on TLX-5, `Cn1nnc2c(C(N)=O)cccc2c1=O` yielded an IC50 of more than 500 µM.

On to `NC(=O)c1cccc(NC(=O)c2ncn3c(=O)n(CCCl)nnc23)c1`, for which, in the data set on TLX-5, the IC50 stood at 35 µM.

Consider `NC(=O)c1ccc(NC(=O)c2ncn3c(=O)n(CCCl)nnc23)cc1`, for which the IC50 with TLX-5 was found to be 37 µM.

Regarding `Cn1nnc2cc(C(N)=O)ccc2c1=O`, half-maximal inhibition in the data set with TLX-5 (IC50) was put at 380 µM.

For `CCn1nnc2c(C(N)=O)ncn2c1=O`, the Ratio in [2] turned out to be 2.4. Moreover, the 50% inhibitory concentration (IC50) turned out to be 435 µM with Raji and 180 µM in the data set with GM892A cell line [1].

For `CNC(=O)c1nnc2c(O)n(C)nnc1-2`, the IC50 in the data set with Raji and in the data set with GM892A cell line [1] was more than 500 µM each time.

In turn, `Nc1nc(O)cc(-c2ccc(NC(=O)c3ncn4c(=O)n(CCCl)nnc34)cc2)n1` gave an IC50 in the data set on TLX-5 of 25 µM. That is a double-digit micromolar value.

`NC(=O)c1ccc2c(=O)n(CCCl)nnc2c1`: the midpoint of inhibition in the data set on TLX-5, the IC50, lay at 350 µM.

Regarding `NC(=O)c1ccccc1NC(=O)c1ncn2c(=O)n(CCCl)nnc12`, the IC50 in the data set with TLX-5 stood at 13 µM. Against the preceding molecule, the IC50 is about 27-fold lower.

Consider `NC(=O)c1ccc(NC(=O)c2ncn3c(=O)n(CCCl)nnc23)c(C(N)=O)c1`, for which, in the data set on TLX-5, the IC50 was 375 µM.

Take `NC(=O)c1ncn2c(=O)n(CCCl)nnc12` [MITOZOLOMIDE]: the half-life in [4] came out at 1.24 h; in data set [5] it was 0.947 h; in [8] (buffer with d(A)-d(T) (10:1)) it was 7.45 h; in data set [9] (buffer with d(G)-d(C) (10:1)) it was 7.5 h; in data set [11], 1.26 h; in [13] (buffer with d(G)-d(C) (10:1)) it was 1.27 h. In addition, the half-life in data set [14] worked out at 1.18 h; in [16], 1.22 h. Also, the Mean rate constant in [6] was 0.00932 min⁻¹; in data set [7] it was 0.00979 min⁻¹; in [10], 0.0094 min⁻¹; in data set [15], 0.0122 min⁻¹; in [17], 0.00915 min⁻¹. Further, the Ratio in data set [2] was determined as 8.1. Moreover, the T1/2 was 5.777 h in data set [8] (buffer), 5.747 h in [9] (buffer) and 0.947 h in data set [13] (buffer). Also, the figures for the IC50 in the data set on GM892A cell line [12], in the data set with Raji and in the data set on TLX-5 were 4.8 µM, 39 µM and 2.5 µM, respectively.

In turn, `NC(=O)c1cccc2c(=O)n(CCCl)nnc12` showed an IC50 in the data set on TLX-5 of 225 µM.

`CCn1nnc2c(C(N)=O)cccc2c1=O`: in the data set with TLX-5, the half-inhibitory concentration (IC50) came out at 325 µM. The IC50 values of the last two molecules are within 1.5-fold of each other.

`Cn1nnc2c(C(N)=O)cnn2c1=O`: the Ratio in [2] is listed as 51. Also, the IC50 with Raji stood at 270 µM; in the data set on GM892A cell line [1], 5.3 µM.

For the molecule `CN(N=O)C(N)=O.Cl.Cl.Cl`, the Ratio in [2] turned out to be 7.4. The IC50 stood at 259 µM in the data set on Raji and 35 µM in the data set with GM892A cell line [1].

In the case of `NC(=O)c1cccc2c(=O)n(-c3ccccc3)nnc12`, the IC50 with TLX-5 is more than 500 µM.

Regarding `Cn1nnc2c(C(N)=O)ncn2c1=O` [TEMOZOLOMIDE], the Ratio in data set [2] is given as 23. In addition, the half-maximal inhibitory concentration (IC50) with Raji is 175 µM; in the data set on TLX-5, 5 µM; in the data set with GM892A cell line [18], 7.6 µM.

Regarding `NC(=O)Cn1nnc2c(C(N)=O)cccc2c1=O`, the IC50 in the data set on TLX-5 was more than 500 µM.
